Assay results reported in PMC8591627 (ACS infectious diseases, 2021).
≈ marks a conversion by molar mass, not a printed value. Where “and” joins values, the source holds several entries; their conditions need not be identical. Equal entries are not always repeated.

Key:
[1] = test system: S. aureus LAC yceI::Tn pLL39_yceI; assay: MIC; format: cell-based, Staphylococcus aureus; conditions: genotype yceI::Tn pLL39_yceI, LAC background
LAC pEPSA5_yceI = assay: MIC; format: cell-based, Staphylococcus aureus; conditions: for MIC: LAC pEPSA5_yceI
Summary of the method: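 LAC strains carried empty pEPSA5 or pEPSA5_yceI (yceI under a xylose-inducible promoter). They were grown overnight with or without xylose induction; for the azoR overexpression set, pEPSA strains were cultured with 1% xylose. The 1/1000 inoculum went into Mueller-Hinton broth with serial compound dilutions, incubated statically at 37 °C for 18 h. Values represent three independent experiments.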

[2] = test system: S. aureus LAC yceI::Tn pLL39_yceI3; assay: MIC; format: cell-based, Staphylococcus aureus; conditions: genotype yceI::Tn pLL39_yceI3, LAC background
Vero cells = format: cell-based; conditions: 72 h
LAC pEPSA5_azoR = assay: MIC; format: cell-based, Staphylococcus aureus; conditions: cultured with 1% xylose
Summary of the method: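 pEPSA vector strains were cultured with 1% xylose for induction. Overnight Mueller-Hinton cultures (37 °C, 200 rpm) were diluted 1/1000 into serial dilutions of test compound in Mueller-Hinton broth in 96-well plates. Plates were incubated statically at 37 °C for 18 h. Values are representative of three independent experiments.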

MRSA ATCC 43300 = assay: MIC, drug susceptibility assay; format: cell-based, Staphylococcus aureus; conditions: 18 h, 37 °C, visual inspection
S. aureus (ATCC 43300) [3] = assay: Nitric oxide release assay, DAF-FM diacetate; format: cell-based, Staphylococcus aureus; conditions: 100 μM, over 2 h; positive control DEA-NONOate
Summary of the method: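 ATCC 43300 in Mueller-Hinton medium at OD600 0.2 was loaded with 10 μM DAF-FM diacetate for 30 min in the dark. Cells were then exposed to 100 μM test compound or 100 μM DEA-NONOate for 120 min. Controls were medium alone, bacteria alone, and bacteria with dye. Fluorescence (ex 495/em 515 nm) was read in triplicate.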

[4] = test system: LAC yceI::Tn azoR2 pCM28_azoR; assay: MIC; format: cell-based, Staphylococcus aureus
Summary of the method: (§1)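 Overnight cultures were grown in 5 mL Mueller-Hinton at 37 °C with shaking at 200 rpm. They were diluted 1/1000 into 96-well plates holding serial dilutions of test compound in Mueller-Hinton broth. Plates were sealed against drying and incubated statically at 37 °C for 18 h before reading. All strains are isogenic and in the LAC background.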

[5] = test system: S. aureus LAC yceI::Tn pLL39; assay: MIC; format: cell-based, Staphylococcus aureus; conditions: genotype yceI::Tn pLL39, LAC background
S. aureus (ATCC 43300) [6] = assay: Nitric oxide release assay, Griess reagent; format: cell-based, Staphylococcus aureus; conditions: 100 μM, over 48 h; positive control DEA-NONOate
Summary of the method: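 ATCC 43300 was grown in Mueller-Hinton medium to OD600 0.4 and split three ways: untreated, 100 μM test compound, or 100 μM DEA-NONOate. At 24 and 48 h, samples were centrifuged and supernatants were mixed with fresh Griess reagent for 30 min at room temperature. Absorbance at 548 nm was converted to nitrite against sodium nitrite standards (50–0.78 μM, 2-fold) made in medium.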

LAC azoR::Tn = assay: MIC; format: cell-based, Staphylococcus aureus; conditions: genotype azoR::Tn, LAC background
Summary of the method: as §1

S. aureus LAC pLL39 = assay: MIC; format: cell-based, Staphylococcus aureus; conditions: genotype pLL39, LAC background
VRSA strains = assay: MIC versus VRSA clinical isolates; format: cell-based, Staphylococcus aureus; conditions: five clinical isolates of VRSA
LAC yceI::Tn azoR1 = assay: MIC; format: cell-based, Staphylococcus aureus
Summary of the method: as §1

LAC yceI::Tn azoR2 pCM28 = assay: MIC; format: cell-based, Staphylococcus aureus
Summary of the method: as §1

LAC yceI::Tn azoR4 = assay: MIC; format: cell-based, Staphylococcus aureus; conditions: genotype yceI::Tn azoR4
LAC yceI::Tn azoR3 pCM28 = assay: MIC; format: cell-based, Staphylococcus aureus
Summary of the method: as §1

S. aureus LAC pLL39_yceI = assay: MIC; format: cell-based, Staphylococcus aureus; conditions: genotype pLL39_yceI, LAC background
LAC yceI::Tn pCM28_azoR = assay: MIC; format: cell-based, Staphylococcus aureus
Summary of the method: as §1

[7] = test system: S. aureus LAC pLL39_yceI3; assay: MIC; format: cell-based, Staphylococcus aureus; conditions: genotype pLL39_yceI3, LAC background
LAC yceI::Tn = assay: MIC; format: cell-based, Staphylococcus aureus; conditions: genotype yceI::Tn, LAC background
Summary of the method: as §1

LAC yceI::Tn azoR1 pCM28 = assay: MIC; format: cell-based, Staphylococcus aureus
Summary of the method: as §1

[8] = Mouse pharmacokinetic study; format: in vivo; conditions: CD-1 mice, oral 25 mg/kg, 0.5-5 h
Summary of the method: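 Two female CD-1 mice received one oral 25 mg/kg dose in 20% DMA/80% PEG300. K2EDTA blood was taken pre-dose and at 0.5, 1, 3 and 5 h, and plasma was stored at −80 °C. Samples were precipitated with acetonitrile/methanol containing a verapamil internal standard and analysed by LC-MS/MS in MRM positive mode. Standard curves were made in CD-1 plasma, and QCs had to fall within 20% of nominal.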

[9] = test system: JSF-3151–resistant strains; assay: MIC versus JSF-3151-resistant strains compared to the parental strain; format: cell-based, Staphylococcus aureus; conditions: yceI promoter mutants versus parent
LAC yceI::Tn azoR4 pCM28 = assay: MIC; format: cell-based, Staphylococcus aureus
Summary of the method: as §1

[10] = test system: S. aureus LAC pLL39_yceI1; assay: MIC; format: cell-based, Staphylococcus aureus; conditions: genotype pLL39_yceI1, LAC background
LAC yceI::Tn strain = assay: Selection of spontaneous resistant mutants, frequency; format: cell-based, Staphylococcus aureus

Compound `O=C(Nc1cc(Cl)cc2cccnc12)c1ccc([N+](=O)[O-])s1` [JSF-3151] has an MIC [1] of 1.6 µg/mL (≈ 4.79 µM), an MIC (LAC pEPSA5_yceI; growth with xylose +) greater than 50 µg/mL and an MIC (LAC pEPSA5_yceI; growth with xylose −) of 3.1 µg/mL (≈ 9.29 µM). The “resistance versus strain carrying empty vector pEPSA5” value (LAC pEPSA5_yceI; overnight induction with xylose) was greater than 64 fold, the MIC [2] was 50 µg/mL (≈ 150 µM) and the “Vero cell CC50” value (Vero cells) was greater than 50 µg/mL. The CC50 (Vero cells; read-out: Vero cell CC50) was greater than 150 µM, the MIC (LAC pEPSA5_azoR) was 0.39 µg/mL (≈ 1.17 µM) and the “MRSA ATCC 43300 MIC” value (MRSA ATCC 43300) was 4.0 μg/mL and 12 μM. The “MRSA ATCC 43300 MIC” value (MRSA ATCC 43300; listed as Z296972134 (3151)) was 4.0 μg/mL and 12 μM, the “intrabacterial NO• release (DAF-FM)” value (S. aureus (ATCC 43300) [3]) was “neither DAF-FM (over 2 h) nor the Griess reagent (over 48 h) evidenced NO• production” and the MIC [4] was 1.5 µg/mL (≈ 4.49 µM). The MIC [5] was 0.78 µg/mL (≈ 2.34 µM), the “NO• production as nitrite in supernatant (Griess reagent)” value (S. aureus (ATCC 43300) [6]) was “neither DAF-FM (over 2 h) nor the Griess reagent (over 48 h) evidenced NO• production” and the MIC (LAC azoR::Tn) was 50 µg/mL (≈ 150 µM). The MIC (S. aureus LAC pLL39) was 6.2 µg/mL (≈ 18.6 µM), the “MIC versus VRSA compared to MRSA” value (VRSA strains) was “even greater potency” and the “MIC shift versus yceI::Tn parental strain” value (LAC yceI::Tn azoR1; azoR1 (Trp100stop)) was 15 fold. It also gave an MIC (LAC yceI::Tn azoR1; genotype yceI::Tn azoR1) of 12 µg/mL (≈ 36 µM), an MIC (LAC yceI::Tn azoR2 pCM28) of 25 µg/mL (≈ 74.9 µM) and an MIC (LAC yceI::Tn azoR4) of 25 µg/mL (≈ 74.9 µM). The MIC (LAC yceI::Tn azoR3 pCM28) was greater than 50 µg/mL, the MIC (S. aureus LAC pLL39_yceI) was 6.2 µg/mL (≈ 18.6 µM) and the MIC (LAC yceI::Tn pCM28_azoR) was 0.78 µg/mL (≈ 2.34 µM). The MIC [7] was 50 µg/mL (≈ 150 µM), the MIC (LAC yceI::Tn) was 0.78 µg/mL (≈ 2.34 µM) and the MIC (LAC yceI::Tn azoR1 pCM28) was greater than 50 µg/mL. The “mouse plasma level relative to MIC” value [8] was “inability to reach the MIC over a 5 h time period”, the “loss of susceptibility of three representative mutants” value [9] was greater than 16 fold and the MIC (LAC yceI::Tn azoR4 pCM28) was 25 µg/mL (≈ 74.9 µM). For the same compound, the MIC [10] was 50 µg/mL (≈ 150 µM) and the “frequency of heritable resistance” value (LAC yceI::Tn strain) was “approximately 3 x 10^−8”.
